Measured values of several laboratories.
HTR2C: 5-hydroxytryptamine receptor 2C (HTR2C, Homo sapiens, UniProt P28335)
HTR2B: 5-hydroxytryptamine receptor 2B (HTR2B, Homo sapiens, UniProt P41595)
Tmem97: Sigma intracellular receptor 2 (Tmem97, Rattus norvegicus, UniProt Q5U3Y7)
blaNDM-1: Metallo-beta-lactamase type 2 (blaNDM-1, Klebsiella pneumoniae, UniProt C7C422)

COc1cc2c3c(c1OC)-c1ccccc1C[C@H]3N(C)CC2  Ki (HTR2C; ligand displacement, radioligand; cell membranes): 0.0222 µM
CN(C)CCc1c[nH]c2ccc(Cn3cncn3)cc12  EC50 (HTR2B; calcium signal, agonist, fluorescence): 14 µM
CCC1CCN(C(=O)[C@H](CCCNC(=N)N)NS(=O)(=O)c2cccc3c(N(C)C)cccc23)CC1  Kd (Prothrombin (F2, Bos taurus, UniProt P00735); binding, ITC): 0.022 µM
CSc1nc(N[C@H](C(C)C)C2CC2)c2ncn([C@H]3[C@H](O)[C@H](O)[C@]4(CO)C[C@H]34)c2n1  Ki (HTR2C; ligand displacement, radioligand): 0.432 µM
CCN(CC)CCNC(=O)c1ccc(F)cc1  Ki (Tmem97; ligand displacement, radioligand; cell membranes): 120 µM
COc1cc2c3c(c1OC)-c1ccccc1CC3NCC2 (centres unmarked)  Ki (HTR2C; ligand displacement, radioligand; cell membranes): 0.446 µM
O=C(O)[C@H]1CS[C@@H]2CS[C@@H](CS)N12  Ki (blaNDM-1; enzyme activity, inhibitor, absorbance; pH 7.5): 19 µM
CCCCN1CCc2cc(OC)c(OC)cc2C1  Ki (Tmem97; ligand displacement, radioligand; cell membranes): 0.015 µM
COc1ccc2cccc(C(CO)CNC(=O)CF)c2c1 (centres unmarked)  EC50 (Melatonin receptor type 1A (MTNR1A, Homo sapiens, UniProt P48039); GTPγS binding, agonist, radiometric; cell membranes): 0.0794 µM
CC(C)C(Nc1nc(Cl)nc2c1ncn2[C@H]1[C@H](O)[C@H](O)[C@]2(CO)C[C@H]12)C(C)C  Ki (HTR2C; ligand displacement, radioligand): 1.16 µM
C[C@H](N)Cn1ncc2ccc3c(c21)CCCO3  EC50 (5-hydroxytryptamine receptor 2A (Rattus norvegicus, UniProt P14842); calcium signal, agonist, fluorescence): 0.0225 µM
COc1cc(CC(C)N)c(OC)cc1I (racemic)  Ki (HTR2C; ligand displacement, radioligand): 0.00042 µM
CC1(C)S[C@H]2CS[C@H](CS)N2[C@@H]1C(=O)O  Ki (blaNDM-1; enzyme activity, inhibitor, absorbance; pH 7.5): 18 µM
CC(C)[C@@H](Nc1nc(I)nc2c1ncn2[C@H]1[C@H](O)[C@H](O)[C@]2(CO)C[C@H]12)C1CC1  Ki (HTR2C; ligand displacement, radioligand): 0.344 µM
CCCN1CCc2cc(OC)cc3c2[C@H]1Cc1ccc(O)c(O)c1-3  Kd (D(3) dopamine receptor (Drd3, Rattus norvegicus, UniProt P19020); binding, radioligand; cell membranes): 0.00202 µM
CSC[C@@]12C[C@@H]1[C@@H](n1cnc3c(N[C@H](C(C)C)C4CC4)nc(Cl)nc31)[C@H](O)[C@@H]2O  Ki (HTR2C; ligand displacement, radioligand): 2.57 µM
COc1cc(CC(C)N)c(OC)cc1I (centres unmarked)  Ki (HTR2B; ligand displacement, radioligand): 0.0012 µM
